Source: PubChem
GSTO1 inh: GSTO1 inhibition, counter-screen for RBBP9 inhibitors | hit rate 1.1% among 300,000 | AID 1974 | P78417 | recombinant GSTO1, activity-based probe fluorescence polarization | inhibition, % at 5.96 µM;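 active means inhibition above the campaign mean inhibition plus 3 SD, cut at about 35% in these data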;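 further: 0% = GSTO1-1 with DMSO and 100% = wells lacking GSTO1-1 enzyme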
TDP2 absorb: TDP2 (human) inhibition, absorbance primary screen. O95551. recombinant TDP2, T5PNP hydrolysis, p-nitrophenol absorbance 415 nm. inhibition, % at 12.8 µM. hit rate 0.34% among 370,000;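 active means inhibition above the mean of all tested compounds plus 3 SD, set per campaign, cut at about 25% in these data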;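 further: 0% = DMSO with enzyme and 100% = buffer with substrate but no TDP2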
Target sequence (O95551 whole entry, looked up): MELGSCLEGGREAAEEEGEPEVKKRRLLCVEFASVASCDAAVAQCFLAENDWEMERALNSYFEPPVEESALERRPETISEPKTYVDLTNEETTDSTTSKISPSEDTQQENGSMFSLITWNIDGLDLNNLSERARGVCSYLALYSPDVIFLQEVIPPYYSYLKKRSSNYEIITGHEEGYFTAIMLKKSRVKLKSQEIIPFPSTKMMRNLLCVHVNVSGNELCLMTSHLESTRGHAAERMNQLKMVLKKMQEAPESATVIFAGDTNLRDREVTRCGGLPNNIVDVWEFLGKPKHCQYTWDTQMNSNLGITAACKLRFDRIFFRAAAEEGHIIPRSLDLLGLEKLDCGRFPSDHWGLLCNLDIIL
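Test system: Human TDP2 enzyme | Reagent: 5 mM T5PNP | Compound dosing: 12.8 µM single point, 1% DMSO | Incubation: Enzyme reaction with compound for 2 h at 37 °C | Technique: p-Nitrophenol epi absorbance | Read-out: % inhibition relative to enzyme-containing and enzyme-free wells | Benchmarks: High control without enzyme, low control DMSO plus TDP2 | Replicates: Singlicate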
Apaf1 inhib: inhibitors of human Apaf-1 apoptosome; AID 489030; reconstituted apoptosome caspase-3 activity, DEVD-Rh110 fluorescence; inhibition, % at 20 µM; hit rate 0.71% among 330,000; active means inhibition of at least 40% at 20 µM;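 further: plate controls were DMSO wells for no effect and DEVD-CHO caspase inhibitor wells for full effect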
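Material: cell-free apoptosome with Apaf-1, procaspase-3 and caspase-9; Buffer or medium: Hepes pH 7.5 with detergent and BSA; Reagent: cytochrome c trigger plus (Z-DEVD)2-Rh110 caspase-3 substrate; Times: compound with Apaf-1, dATP, procaspase-3 30 min, then 50 min reaction, room temperature; Technique: Rh110 fluorescence intensity.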
PAD4 FP inh: PAD4 (human) enzyme inhibition. Q9UM07. recombinant PAD4, RCA probe fluorescence polarization. inhibition, % at 6.36 µM. hit rate 0.41% among 330,000. AID 485272;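 active means percent inhibition above a cutoff equal to the mean of all tested compounds plus 3 SD, cut at about 15% in these data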;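 further: 0% = PAD4 with RCA probe and DMSO and 100% = probe without PAD4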
Fh CTSL1 inh: counter-screen for PFM18AAP inhibitors: inhibitors of F. hepatica cathepsin L1. recombinant F. hepatica cathepsin L1, Z-Leu-Arg-MCA fluorescence. inhibition, % at 5.96 µM. hit rate 0.49% among 300,000. AID 1906;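 active means inhibition above the mean of all tested compounds plus 3 SD, set per screening campaign, cut at about 17% in these data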;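 further: 0% = plate median of test compound wells and 100% = 1 µM Z-Phe-Ala-diazomethylketone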
* marks the source's active call; other numbers are inactive results. Shown are actives, neighbours in structure and some others; about 1.8% of the full set was active somewhere.

Screening c1cc2c3c(cccc3c1)NC(c1ccc3c(c1)OCO3)N2 returned GSTO1 inh 35.5*, TDP2 absorb 6.7, Apaf1 inhib 18.3, PAD4 FP inh -5.5 and Fh CTSL1 inh -1.2.
For COc1ccc(-c2ccc(/C=C(\NC(=O)c3ccccc3)C(=O)N3CCOCC3)o2)cc1 the results were GSTO1 inh 7.0, TDP2 absorb 3.4, Apaf1 inhib 21.1, PAD4 FP inh -8.2 and Fh CTSL1 inh 78.5*.
For COc1cc2[nH]c(C(=O)NN)c(N)c2cc1OC the results were GSTO1 inh 38.8*, Apaf1 inhib 48.1*, PAD4 FP inh 8.3 and Fh CTSL1 inh -3.2.
`O=C(CC(c1ccc(F)cc1)c1ccco1)Nc1nccs1` (stereo not given) gave GSTO1 inh 0.2, TDP2 absorb -6.3, Apaf1 inhib -7.7, PAD4 FP inh -2.6 and Fh CTSL1 inh -0.3.
`CCCC1CCC2(CC1)CCC2OC(=S)Nc1ccccc1OC` (stereo not given) gave TDP2 absorb 1.8.
For Cc1nn(-c2ccccc2)c2sc(C(=O)N3CCN(C(c4ccccc4)c4ccc(Cl)cc4)CC3)cc12 (stereo not given) the results were TDP2 absorb -2.9.
CC(=O)Nc1ccc(C(=O)NCC2(N3CCCCC3)CCCCC2)cc1 was read as GSTO1 inh -2.0, TDP2 absorb -4.0, Apaf1 inhib 4.7, PAD4 FP inh 1.1 and Fh CTSL1 inh 20.6*.
`N#Cc1nc(-c2ccco2)oc1N1CCCC1` gave GSTO1 inh -0.7, TDP2 absorb -11.2, Apaf1 inhib 3.5, PAD4 FP inh 1.8 and Fh CTSL1 inh 3.0.
Screening COc1cccc(N2C(=O)N(c3ccccc3Cl)C3CS(=O)(=O)CC32)c1 (stereo not given) returned GSTO1 inh 6.0, TDP2 absorb -6.8, Apaf1 inhib 9.5, PAD4 FP inh -0.6 and Fh CTSL1 inh 17.4*.
`NC(=S)N/N=C/c1ccc2cccc(OCc3ccccc3)c2n1` gave GSTO1 inh -4.0, TDP2 absorb 4.5, Apaf1 inhib 8.3, PAD4 FP inh 13.9 and Fh CTSL1 inh 18.4*.
`CC1=NN(c2ccccc2)C(=O)/C1=C/C=C/C=C/N(C)C` gave GSTO1 inh -41.8, TDP2 absorb 8.3, Apaf1 inhib 25.0, PAD4 FP inh -19.0 and Fh CTSL1 inh 1.7.
`COC(C[C@H]1O[C@H]1C(=O)[C@H](C)OCc1ccccc1)OC` gave GSTO1 inh 5.1, TDP2 absorb -5.3, Apaf1 inhib -3.7, PAD4 FP inh 2.3 and Fh CTSL1 inh 75.9*.
`COc1ccccc1N=Cc1nc(-c2ccccc2)oc1OC(C)=O` gave GSTO1 inh 1.9, TDP2 absorb -2.8, Apaf1 inhib 6.1, PAD4 FP inh -2.2 and Fh CTSL1 inh 17.2*.
`C#CCOCCOCCOCCNc1nc(N2CCN(C(=O)CCCCCCCCCCNC(=O)[C@H](CCCCN)n3cc(CCCC(=O)O)nn3)CC2)nc(N2CCN(C(=O)CCCCCCCCCCNC(=O)[C@H](CCCN=C(N)N)n3cc(C[C@@H](C)CC)nn3)CC2)n1` gave GSTO1 inh -9.6, Apaf1 inhib 76.2*, PAD4 FP inh 5.0 and Fh CTSL1 inh 3.1.
Screening COc1ccccc1CNC(=O)c1c(N)n(CCCN2CCOCC2)c2nc3ccccc3nc12 returned TDP2 absorb -10.0.
CSc1ccc(C2Nc3cccc4cccc(c34)N2)cc1 was read as GSTO1 inh 12.4, TDP2 absorb 15.2, Apaf1 inhib 8.1, PAD4 FP inh -5.0 and Fh CTSL1 inh -4.1.
For C=CCn1c(N)c(C(=O)OC(C)CC)c2nc3ccccc3nc21 (stereo not given) the results were TDP2 absorb 8.8.
Screening Cc1ccc2nc(N3CCN(c4cccc(C)c4C)CC3)c3nnnn3c2c1 returned GSTO1 inh 10.0, TDP2 absorb 11.0, Apaf1 inhib 2.8, PAD4 FP inh -0.7 and Fh CTSL1 inh 1.6.
For COC(=O)CN(C#N)c1nc(N(C)C)nc(N(C)C)n1 the results were GSTO1 inh -10.9, TDP2 absorb -1.9, Apaf1 inhib -0.8, PAD4 FP inh -2.3 and Fh CTSL1 inh 21.1*.
Screening C#CCOCCOCCOCCNc1nc(N2CCN(C(=O)CCCCCCCCCCNC(=O)[C@H](CCCCN)n3cc(CCO)nn3)CC2)nc(N2CCN(C(=O)CCCCCCCCCCNC(=O)[C@H](CCCN=C(N)N)n3cc(C[C@@H](C)CC)nn3)CC2)n1 returned GSTO1 inh -1.2, Apaf1 inhib 77.7*, PAD4 FP inh -5.6 and Fh CTSL1 inh -3.1.
CCN1CCCC1CNC(=O)c1ccc2c(c1)N(Cc1ccccc1F)C(=O)c1ccccc1S2(=O)=O (stereo not given) was read as GSTO1 inh -2.2, TDP2 absorb -4.3, Apaf1 inhib 7.2, PAD4 FP inh 0.6 and Fh CTSL1 inh 52.4*.
